Drawing on the RNAGym collection of RNA variant scans (doi:10.1101/gad.245936.114), this text covers nonsense suppression for 27 variants.

The chains are these.
B1: tRNA (parent)
chain: CUCUCGGUAGCCAAGUUGGUUUAAGGCGCAAGACUUUAAUUUAUCACUACGAAAUCUUGAGAUCGGGCGUUCGACUCGCCCCCGGGAGAUUUUUUCCUCGAGCAA

This sample holds only a part of the variants without activity.

The variants in this series derive from B1. As to the kind of experiment: nonsense suppression (GFP-seq) (ratio to wild type); higher = more function; SUP4oc tRNA, yeast GFP reporter sort-seq. In short, it runs like this:
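Nonsense suppression (GFPSEQ) is the median GFP/RFP ratio of each sorting bin, weighted by the variant's estimated share of cells in that bin and expressed relative to the unmutated parent tRNA. Yeast strains carried genome-integrated variants of an ochre-suppressor tRNA from a library with ~3% random mutations, plus a galactose-driven GFP ochre reporter and RFP, and were grown in raffinose/galactose medium containing 80 mg/L adenine. Cells were sorted into GFP/RFP bins, each bin was Illumina-sequenced (phred ≥30), and variants were kept only with ≥100 reads and ≥30 cells.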
Consider CUCUCUCUAGCCAAGUUGGUUUAAGGCGCAAGUCUUUAAUUUAUCACUACGAAAUCUUGAGAUCGGGCGUUCGACUCGCCCCCGGGAGAUUUUUUCCUCGAGCAA, for which the nonsense suppression was ≤ 0.026.

As to CUCUCGAUAGCCUAGUUGGUUUAAGGCGCAAGACUUUAAUUUAUCACUACGAAAUCUGGAGAUCGGGCGUUCGACUCGCCCCCGGCAGAUUUUUUCCUCGAGCAA, the nonsense suppression was ≤ 0.026.

For CUCUCGAUAGCCAAGUUGGUUUAAGGCGCAAGAUUUUAAUUUAUCACUACGAAAUCUUGAGAUCGGGCGUUCGACUCGCCCCCGGGAGAUUUUUUCCUCGAGCAA, the nonsense suppression is ≤ 0.026.

For the variant CUCUCCGUAGCCAAGUUGGUUUAAGGCGCAAGACUUUAAUUUAUCACUACGAAAUCUUGAGAUCGGGCGUACGACUCGCCCCCGGGAGAUUUUUUCCUCGAGCAA, the nonsense suppression is ≤ 0.026.

Take CUCUCUGUAGCCAAGUUGGUUUAAGGCGCAAGACUUUAAUUUAUCACUACGAAAUCUUGAGAUCGGGCGUUCGACUCGCCCCGGGGAGAUUUUUUCCUCGAGCAA: the nonsense suppression was 0.923.

In the case of CUCUCUGUAGCCAAGUUGGUUUAAGGCGCAAGACUUUAAUUUAUCACUACGAAAUCUUGGAAUCCGGCGUUCGACUCGCCCCCGGGAGAUUUUUUCCUCGAGCAA, the nonsense suppression was ≤ 0.026.

In the case of CUCUCGAUAGCCAAGUUGGUUUAUGGCGCAAGACUUUAAUUUAUCACUACGAAAUCUUGAGAUCGGGCGUUCGAUUCCCCCCCGGGAGAUUUUUUCCUCGAGCAA, the nonsense suppression was ≤ 0.026.

Take CUCUCGAUAGCCAAGUUUGUUUAAGGCGCAAGACUUUAAUUUAUCACUACGAAAUCUUGAGAUCGGGCGUUCGACUCGCCCCCGGGAGAUUUUUUCCUCGAGCAA: the nonsense suppression was ≤ 0.026.

In the case of CUCUCGAUAGCCAAGUUGGUUUACGGCGCAAGACUUUAAUUUAUCACUACGAAAUCUUGAGAUCGGGCGUUCGACUCGCCCCCGGGAGAUUUUUUCCUCGAGCAA, the nonsense suppression stood at 0.123.

Turning to CUCUCGAUAGCCAAGUUGGUUUAAGGCGCAAGACUUUAAUUUAUCACUACGAAAUCUUGAAAUCGGGCGUUCGACUCGCCCCCGGGAGAUUUUUUCCUCGAGCAA, the nonsense suppression was ≤ 0.026.

As to CUCUCGAUAGCCAAGGUGGUUUAAGCCGCAAGACUUUAAUUUAUCACUACGAAAUCUUGAGAUCGGGCGUGCGACUCGCCCCCGGGAGAUUUUUUCCUCGAGCAA, the nonsense suppression was ≤ 0.026.

CUCUCGAUAGCCAAGUUGGUUUAAGUCGAAAGACUUUAAUUUAUCACUACGAAAUCUUGAGAUCGGGCGUUCGACUCGCCCCCGGGAGAUUUUUUCCUCGAGCAA: the nonsense suppression was ≤ 0.026.

CUCUCUGUAGCCAAGUUGGUUUAAGGCGCAAGACUUUAAUUUAUCACUACGAAAUCUUGAGAUCGGGCGUUCGACUCGCCCACGGGUGAUUUUUUCCUCGAGCAA: the nonsense suppression was ≤ 0.026.

With CUCUCUGUAGCCAAGUUGGUUUAAGGCGCAAGACUUUAAUUUAUCACUACGAAAUCUUGAGAGCGGGCGUCCGACUCGCCCCCGUGAGCUUUUUUCCUCGAGCAA, the nonsense suppression was ≤ 0.026.

Turning to CUCUCGAUAGCCAAGUCGGUUUAGGGCGCAAUACUUUAAUUUAUCACUACGAAAUCUUGAGAUCGGGCGUCCGACUCGCCCCCGGGUGAUUUUUUCCUCGAGCAA, the nonsense suppression was ≤ 0.026.

With CUCUCGAUAGCCAAGUUGGUUUAAGGCGCAAGACUUUAAUUUAUCACUACGAAAUCUUGAGAUCGGGCGAUCGACUCGCCCCCGGGAGCUUUUUUCCUCGAGCAA, the nonsense suppression was ≤ 0.026.

In the case of CUCUCGAUAGCCAAGUUGGUUUAAUGCGCAAGACUUUAAUUUAUCACUACGAAAUCUUGAGAUCGGGCGUUCGACUCGCCCCCGGGAGAUUUUUUCCUCGAGCAA, the nonsense suppression is ≤ 0.026.

CUCUCUGUAGCCAAGUUGGUUUAAGGCGCAAGACUUUAAUUUAUCACUACGAAAUCUGGAGAUCGGGCGUUCGACCCGCGCCCGGGAGAUUUUUUCCUCGAGCAA: the nonsense suppression is ≤ 0.026.

In the case of CUCUCUGUAGCCAAGUUGGUUUAAGGCGCAAGACUUUAAUUUAUCACUACGAAAUCUUGAGAUCGGGCGUUCGACGCGCCCCCGGGAGAUUUUUUCCUCGAGCAA, the nonsense suppression is ≤ 0.026.

Consider CUCUCGAUCGCCAAGUUGGUUUAAGGCGCAAGACUUUAAUUUAUCACUACGAAGUCUUGAGAUCGGGCGUUCGACUCGCCCCCGGGAGAUUUUUUCCUCGAGCAA, for which the nonsense suppression is ≤ 0.026.

For CUCUCUGUAGCCAAGUGGGUUUAAGGCGCAAGACUUUAAUUUAUCACUACGAAAUCUUGAGAUCGGGCGUUCGACUCGCCCCAGGGAGAUUUUUUCCUCGAGCAA, the nonsense suppression stood at 1.15.

On to CUCUCUGUAGCCAAGUUGGUUUAAGGCGCAAGACUUUAAUUUAUCACUACGAAAUCUUGAGAUCGGGCGUUCGACUCGCCACCGGGAGAUUUUUUCCUCGAGCAA, for which the nonsense suppression is ≤ 0.026.

CUCUCGAUAUCCAAGUUGGAUUAAGGCGCAAGACGUUAAUUUAUCACUACGAAAUCGUGAGACCGGGCGUUCGACUCGCCCCCGGGAGAUUUUUUCCUCGAGCAA: the nonsense suppression is ≤ 0.026.

As to CUCUCGAUAGUCAAGUUGGUUUAAGGCGCAAGACAUUAAUUUAUCACUACGAACUCUUGAGAUUGGGCGUUCGACUCGCCCCGGGGAGAUUUUUUCCUCGAGCAA, the nonsense suppression was ≤ 0.026.

For the variant CUCUCGAUAGCCAAGUUGGGUUAAGGCGCAAGACUUUAAUUUAUCACUACGAAAUCUUGAGAUCGGGCGUUCGACUCGCCCCCGGGAGAUUUUUUCCUCGAGCAA, the nonsense suppression was ≤ 0.026.

Regarding CUCUCGAUAGCCAAGUUGGUUUAAGGCGCAAGACUUUAAUUUAUCACUACGAAAUCUUGAGAUCGGGCGUUCGACCCGCCCCCGGGAUAUUUUUUCCUCGAGCAA, the nonsense suppression is ≤ 0.026.

With CUCUCGAUAGCCAAGUUGGUUUAAGUCGCAAGACUUUAAUUUAUCACUACGAAAUCUUGAGAUCGGGCGUUCGACUCGCCCCCGGGAGAUUUUUUCCUCGAGCAA, the nonsense suppression is ≤ 0.026.
